Data from ChEMBL document CHEMBL4024790 (J Med Chem, 2018).
Calls of active or inactive are those of the source. The rule behind the calls is not given here.

How the values were obtained:
[1] = Plasma clearance in Wistar Han rat at 1 mg/kg, iv by LC-MS/MS analysis; assay type: ADME, organism-based
Method in brief: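 Single iv dose to male Wistar-Han rats (1 mg/kg) or dogs (0.3 mg/kg), given as a solution in 20% (w/v) SBECD with HCl. Dose volume 1 mL/kg in rats and 0.4 mL/kg in dogs. Blood taken by carotid artery cannula from 2 min to 24 h into K2EDTA (rat) or K3EDTA (dog) tubes. Plasma analysed by LC-MS/MS with positive electrospray after acetonitrile precipitation with internal standard.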

[2] = biological target: T1, Cytochrome P450 1A2 (Homo sapiens, UniProt P05177); experiment: Inhibition of recombinant human CYP1A2; assay type: ADME; conditions: recombinant enzyme
T1 sequence (P05177 whole entry): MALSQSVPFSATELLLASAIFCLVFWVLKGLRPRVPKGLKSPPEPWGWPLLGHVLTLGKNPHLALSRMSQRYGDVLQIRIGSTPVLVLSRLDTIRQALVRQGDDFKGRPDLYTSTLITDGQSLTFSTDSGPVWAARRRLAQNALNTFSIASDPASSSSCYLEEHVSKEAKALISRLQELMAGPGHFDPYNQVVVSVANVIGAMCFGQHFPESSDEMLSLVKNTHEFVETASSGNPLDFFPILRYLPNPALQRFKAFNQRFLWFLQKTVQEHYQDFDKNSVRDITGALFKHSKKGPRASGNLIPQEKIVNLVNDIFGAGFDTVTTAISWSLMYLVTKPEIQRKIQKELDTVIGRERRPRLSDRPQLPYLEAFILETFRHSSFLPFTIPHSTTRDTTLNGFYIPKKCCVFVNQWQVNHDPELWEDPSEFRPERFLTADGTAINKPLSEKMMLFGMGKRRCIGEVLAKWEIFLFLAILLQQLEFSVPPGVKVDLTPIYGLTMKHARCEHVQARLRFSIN

[3] = system: Liver; experiment: Drug metabolism in human liver microsomes assessed as 3-(7-methyl-5-(1-methyl-5-(5-(trifluoromethyl)pyridin-2-yl)-1H-pyrazol-4-yl)imidazo[1,5-f][1,2,4]triazin-4-ylamino)propanoic acid formation at 1 to 50 uM after 1 hr by LC-MS/MS analysis; assay type: ADME, microsome
Method in brief: (§1)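 Rat, dog or human liver microsomes or hepatocytes (P450 0.35–0.5 µM final) incubated with compound at 1, 10 or 50 µM in 100 mM phosphate buffer with 1 mM NADP regenerating system, 37°C for 1 h; quenched with 4 volumes acetonitrile, centrifuged, supernatant evaporated, reconstituted in 5% aqueous acetonitrile and analysed by reversed-phase LC.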

[4] = Drug metabolism in dog hepatocytes assessed as 1-(7-methyl-5-(1-methyl-5-(5-(trifluoromethyl)pyridin-2-yl)-1H-pyrazol-4-yl)imidazo[1,5-f][1,2,4]triazin-4-yl)azetidin-3-ol formation at 1 to 50 uM after 1 hr by LC-MS/MS analysis; assay type: ADME, cell-based, Canis lupus familiaris, Hepatocyte; method in brief: as §1
[5] = system: Rattus norvegicus; experiment: Effect on risperidone-induced antipsychotic activity in Long Evans rat at 0.32 to 3.2 mg/kg, sc by conditioned avoidance responding assay; assay type: functional, organism-based
Method in brief: (§2)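 Rats dosed SC at 0.32, 1.0 and 3.2 mg/kg; conditioned avoidance responding also run in combination with risperidone 0.032 mg/kg.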

[6] = system: Mus musculus; experiment: In vivo effect on phosphorylated CREB level in CD-1 mouse brain hippocampus by immunoassay; assay type: functional, organism-based
[7] = organism: Rattus norvegicus
[8] = AUC (0 to infinity) in Wistar Han rat at 5 mg/kg, po administered via gavage by LC-MS/MS analysis; assay type: ADME, organism-based; set-up: dose 5 mg/kg, route oral, time infinity; conditions: in vivo
[9] = system: Rattus norvegicus; experiment: Effect on habituated locomotor activity in Long Evans rat at 0.32 to 3.2 mg/kg, sc; assay type: ADME, organism-based; conditions: in vivo; method in brief: as §2
[10] = system: Rattus norvegicus; experiment: Effect on spontaneous locomotor activity in Long Evans rat at 0.32 to 3.2 mg/kg, sc; assay type: ADME, organism-based; conditions: in vivo; method in brief: as §2
[11] = Drug metabolism in rat hepatocytes assessed as 1-(7-methyl-5-(1-methyl-5-(5-(trifluoromethyl)pyridin-2-yl)-1H-pyrazol-4-yl)imidazo[1,5-f][1,2,4]triazin-4-yl)azetidin-3-ol formation at 1 to 50 uM after 1 hr by LC-MS/MS analysis; assay type: ADME, cell-based, Hepatocyte; method in brief: as §1
[12] = system: Liver; experiment: Drug metabolism in rat liver microsomes assessed as 1-(7-methyl-5-(1-methyl-5-(5-(trifluoromethyl)pyridin-2-yl)-1H-pyrazol-4-yl)imidazo[1,5-f][1,2,4]triazin-4-yl)azetidin-3-ol formation at 1 to 50 uM after 1 hr by LC-MS/MS analysis; assay type: ADME, microsome; method in brief: as §1
[13] = system: Liver; experiment: Drug metabolism in human liver microsomes assessed as 1-(7-methyl-5-(1-methyl-5-(5-(trifluoromethyl)pyridin-2-yl)-1H-pyrazol-4-yl)imidazo[1,5-f][1,2,4]triazin-4-yl)azetidin-3-ol formation at 1 to 50 uM after 1 hr by LC-MS/MS analysis; assay type: ADME, microsome; method in brief: as §1
[14] = organism: Mus musculus; experiment: Increase in cGMP level in CD-1 mouse brain cortex assessed as unbound brain concentration required to show the effect by immunoassay; assay type: functional
Method in brief: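 CD-1 mice dosed SC (solution in 20% SBE-β-CD with 2 molar equivalents 1N HCl, 1 mL/kg); euthanized by focused microwave irradiation of brain; cortex, striatum, hippocampus homogenized in 0.5 N HCl, centrifuged; cyclic nucleotides in supernatant by enzyme immunoassay. Unbound brain exposure from satellite animals; dose-response and time-course data combined with linear model; one-way ANOVA with Fisher's PLSD.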

[15] = organism: Canis familiaris; experiment: Toxicity in dog assessed as effect on CNS up to 1 month by microscopic method; set-up: species or system Canis lupus familiaris; conditions: in vivo

clearance [1]: 122 mL/min/kg | inhibition (INH) [2]: Not Active | Drug metabolism [3]: Metabolite_Detected | Drug metabolism [4]: Metabolite_Detected | AUC(0-inf) [8]: 312 ng·h/mL | Drug metabolism [11]: Metabolite_Detected | Drug metabolism [12]: Metabolite_Detected | Drug metabolism [13]: Metabolite_Detected
Structure (SMILES): Cc1nc(-c2cnn(C)c2-c2ccc(C(F)(F)F)cn2)c2c(N3CCC3)ncnn12 [PF-05180999]
Activity [5]: inactive | Activity [6]: inactive | fIC50 [7]: 9 nM | Activity [9]: Non-Toxic | Activity [10]: Non-Toxic | fEC50 [14]: 79.4 nM | Activity [15]: Toxic
